Active and inactive are the calls of the source. No cut-off for these calls is given here.
Key:
[1] = Half life in Sprague-Dawley rat at 10 mg/kg, po and measured after 24 hrs by LC-MS/MS analysis; type: ADME, organism-based; settings: in vivo
Method in brief: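 Male Sprague–Dawley rats (190–220 g) dosed by oral gavage at 10 mg/kg in 5% DMSO / 95% HP-β-CD aqueous solution (20%); iv reference arm at 1 mg/kg. Blood sampled at 0.25, 0.5, 1, 2, 4, 6, 8 and 24 h, centrifuged (8000 × g, 6 min), and plasma quantified by LC–MS/MS.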

[2] = target: T1, Epidermal growth factor receptor (Homo sapiens, UniProt P00533); experiment: Inhibition of wild type EGFR (unknown origin) expressed in baculovirus expression system by ELISA
[3] = target: Tyrosine-protein kinase JAK2 (Homo sapiens) (UniProt O60674); experiment: Inhibition of JAK2 (unknown origin) at 1000 nM by DiscoverX KINOMEscan assay relative to control; values are per cent of control
[4] = test system: Epidermal growth factor receptor (Homo sapiens), P00533 [L858R,T790M]; experiment: In vivo inhibition of EGFR in BALB/c nude mouse xenografted with human NCI-H1975 cells harboring EGFR L858R/T790M mutant assessed as decrease in phosphorylated-EGFR level at 15 to 30 mg/kg, po for 18 days by western blot analysis; type: functional, organism-based; settings: dose 15-30 mg/kg, time 18.0 day
[5] = target: Insulin-like growth factor 1 receptor (Homo sapiens) (UniProt P08069); experiment: Inhibition of IGF1R (unknown origin) at 1000 nM by DiscoverX KINOMEscan assay relative to control; values are per cent of control
[6] = Toxicity in BALB/c nude mouse xenografted with human NCI-H1975 cells harboring EGFR L858R/T790M mutant assessed as mortality at 15 to 30 mg/kg, po for 18 days; type: organism-based; settings: in vivo, 432 h, dose 15-30 mg/kg, time 18 day
Method in brief: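 Female BALB/cA nu/nu mice were given 1 × 10^6 H1975 cells in 0.1 mL PBS subcutaneously in the right flank. At an average tumour volume of 100 mm3 (about 18 days post-implantation) they were randomised, n = 6 per group. Groups received 15 or 30 mg/kg/day for 18 consecutive days or vehicle. Mice were kept at constant room temperature, 12/12-h light/dark, with standard diet and water ad lib.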

[7] = Clearance in Sprague-Dawley rat at 1 mg/kg, iv and measured after 24 hrs by LC-MS/MS analysis; type: ADME, organism-based; settings: in vivo
NCI-H1975 = experiment: Antiproliferative activity against human NCI-H1975 cells harboring EGFR L858R/T790M double mutant assessed as inhibition of cell proliferation incubated for 72 hrs by sulforhodamine B colorimetric assay; type: functional, cell-based; settings: NCI-H1975, 72 h
[8] = target: T1, Epidermal growth factor receptor; experiment: Inhibition of EGFR phosphorylation in EGF-stimulated human A-431 cells harboring wild type EGFR at 100 nM and measured after 2 hrs by Western blot analysis; type: cell-based
Method in brief: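 Cells treated with compound for 2 h, then stimulated with EGF for 15 min and lysed. Lysates cleared at 12,000 × g (10 min, 4 °C), protein measured by Bradford assay, and equal amounts run on 8% SDS-PAGE and blotted to nitrocellulose. Probed for p-EGFR (Y1068), EGFR, p-ERK (T202/Y204), ERK, with tubulin or GAPDH as loading controls.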

[9] = Toxicity in BALB/c nude mouse xenografted with human NCI-H1975 cells harboring EGFR L858R/T790M mutant assessed as morphological changes in kidney at 15 to 30 mg/kg, po for 18 days by hematoxylin and eosin staining based microscopic analysis; type: organism-based; settings: in vivo, 432 h, dose 15-30 mg/kg, time 18 day
Method in brief: (§1)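 H1975 subcutaneous xenografts were grown in female BALB/cA nu/nu mice (n = 6 per group), dosed at 15 or 30 mg/kg/day for 18 days or with vehicle. At the end the mice were sacrificed. Heart, kidney and liver were harvested, processed and stained with hematoxylin and eosin for routine histological examination.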

[10] = Toxicity in BALB/c nude mouse xenografted with human NCI-H1975 cells harboring EGFR L858R/T790M mutant assessed as morphological changes in heart at 15 to 30 mg/kg, po for 18 days by hematoxylin and eosin staining based microscopic analysis; type: organism-based; settings: in vivo, 432 h, dose 15-30 mg/kg, time 18 day; method in brief: as §1
[11] = target: T2, Tyrosine-protein kinase JAK3 (Homo sapiens) (UniProt P52333); experiment: Inhibition of JAK3 (unknown origin) at 1000 nM by DiscoverX KINOMEscan assay relative to control; values are per cent of control
T2 sequence (whole entry): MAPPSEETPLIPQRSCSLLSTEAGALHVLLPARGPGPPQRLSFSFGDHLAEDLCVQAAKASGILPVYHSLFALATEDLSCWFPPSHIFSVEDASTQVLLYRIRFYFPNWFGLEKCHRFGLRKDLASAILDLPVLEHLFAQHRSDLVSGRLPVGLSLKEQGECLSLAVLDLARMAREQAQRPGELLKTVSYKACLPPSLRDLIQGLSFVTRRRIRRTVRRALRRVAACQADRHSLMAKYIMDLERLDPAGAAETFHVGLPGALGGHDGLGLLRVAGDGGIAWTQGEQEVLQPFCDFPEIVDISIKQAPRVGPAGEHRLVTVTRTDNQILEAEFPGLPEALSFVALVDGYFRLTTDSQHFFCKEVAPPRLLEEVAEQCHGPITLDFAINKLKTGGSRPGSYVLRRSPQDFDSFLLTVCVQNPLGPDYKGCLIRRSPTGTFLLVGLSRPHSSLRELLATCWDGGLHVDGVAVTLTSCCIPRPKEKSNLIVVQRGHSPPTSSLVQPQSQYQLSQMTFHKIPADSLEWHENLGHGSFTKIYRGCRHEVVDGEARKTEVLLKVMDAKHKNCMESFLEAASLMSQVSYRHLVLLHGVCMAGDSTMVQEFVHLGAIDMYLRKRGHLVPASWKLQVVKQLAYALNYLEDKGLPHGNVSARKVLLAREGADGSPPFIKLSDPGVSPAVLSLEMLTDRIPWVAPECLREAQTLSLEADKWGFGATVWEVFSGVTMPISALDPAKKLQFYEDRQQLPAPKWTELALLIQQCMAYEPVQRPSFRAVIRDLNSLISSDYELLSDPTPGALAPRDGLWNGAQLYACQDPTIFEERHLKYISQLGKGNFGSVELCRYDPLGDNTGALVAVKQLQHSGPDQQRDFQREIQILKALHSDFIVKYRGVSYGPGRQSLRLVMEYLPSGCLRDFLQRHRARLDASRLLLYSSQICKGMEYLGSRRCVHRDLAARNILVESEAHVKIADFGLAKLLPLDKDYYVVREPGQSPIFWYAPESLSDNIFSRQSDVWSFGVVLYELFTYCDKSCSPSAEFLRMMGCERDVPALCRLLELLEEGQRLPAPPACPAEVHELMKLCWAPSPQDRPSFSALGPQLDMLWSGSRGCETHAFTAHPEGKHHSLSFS

[12] = AUC (0 to infinity) in Sprague-Dawley rat at 1 mg/kg, iv and measured after 24 hrs by LC-MS/MS analysis; type: ADME, organism-based; set-up: time 24 hrs, dose 1 mg/kg, route iv; settings: in vivo

T1 sequence (P00533 whole entry): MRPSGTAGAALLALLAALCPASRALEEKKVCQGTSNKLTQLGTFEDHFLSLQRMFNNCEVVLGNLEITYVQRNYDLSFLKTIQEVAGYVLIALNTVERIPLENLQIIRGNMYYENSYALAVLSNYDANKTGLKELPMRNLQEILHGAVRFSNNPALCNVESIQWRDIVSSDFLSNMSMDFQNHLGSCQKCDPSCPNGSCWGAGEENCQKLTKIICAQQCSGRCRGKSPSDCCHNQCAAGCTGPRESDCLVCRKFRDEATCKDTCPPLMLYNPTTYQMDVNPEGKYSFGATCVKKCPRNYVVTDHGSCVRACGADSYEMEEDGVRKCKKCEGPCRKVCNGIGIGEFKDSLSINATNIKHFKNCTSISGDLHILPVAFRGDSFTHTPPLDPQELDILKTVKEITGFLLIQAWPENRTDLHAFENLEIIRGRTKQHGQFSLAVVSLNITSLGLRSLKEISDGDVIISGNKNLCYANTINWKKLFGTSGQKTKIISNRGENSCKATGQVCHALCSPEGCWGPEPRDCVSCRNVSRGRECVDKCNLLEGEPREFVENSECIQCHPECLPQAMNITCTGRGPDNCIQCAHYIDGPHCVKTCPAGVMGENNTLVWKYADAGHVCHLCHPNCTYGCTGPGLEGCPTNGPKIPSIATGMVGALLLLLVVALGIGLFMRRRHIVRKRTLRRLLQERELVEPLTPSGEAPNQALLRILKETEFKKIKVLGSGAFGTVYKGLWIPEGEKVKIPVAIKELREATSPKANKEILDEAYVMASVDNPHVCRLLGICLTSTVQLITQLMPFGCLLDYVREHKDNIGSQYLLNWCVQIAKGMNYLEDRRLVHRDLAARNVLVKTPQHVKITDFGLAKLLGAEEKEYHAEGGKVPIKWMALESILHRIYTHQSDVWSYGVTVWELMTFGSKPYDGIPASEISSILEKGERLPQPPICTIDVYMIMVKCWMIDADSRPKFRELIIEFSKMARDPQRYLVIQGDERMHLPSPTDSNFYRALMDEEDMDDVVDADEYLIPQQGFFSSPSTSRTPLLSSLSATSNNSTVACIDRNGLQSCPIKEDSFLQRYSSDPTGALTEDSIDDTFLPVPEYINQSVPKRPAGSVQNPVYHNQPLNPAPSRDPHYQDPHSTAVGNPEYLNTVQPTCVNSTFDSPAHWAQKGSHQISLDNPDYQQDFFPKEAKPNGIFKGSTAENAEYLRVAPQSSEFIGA
Sequence of Insulin-like growth factor 1 receptor (Homo sapiens) (P08069 31-736 limits assumed): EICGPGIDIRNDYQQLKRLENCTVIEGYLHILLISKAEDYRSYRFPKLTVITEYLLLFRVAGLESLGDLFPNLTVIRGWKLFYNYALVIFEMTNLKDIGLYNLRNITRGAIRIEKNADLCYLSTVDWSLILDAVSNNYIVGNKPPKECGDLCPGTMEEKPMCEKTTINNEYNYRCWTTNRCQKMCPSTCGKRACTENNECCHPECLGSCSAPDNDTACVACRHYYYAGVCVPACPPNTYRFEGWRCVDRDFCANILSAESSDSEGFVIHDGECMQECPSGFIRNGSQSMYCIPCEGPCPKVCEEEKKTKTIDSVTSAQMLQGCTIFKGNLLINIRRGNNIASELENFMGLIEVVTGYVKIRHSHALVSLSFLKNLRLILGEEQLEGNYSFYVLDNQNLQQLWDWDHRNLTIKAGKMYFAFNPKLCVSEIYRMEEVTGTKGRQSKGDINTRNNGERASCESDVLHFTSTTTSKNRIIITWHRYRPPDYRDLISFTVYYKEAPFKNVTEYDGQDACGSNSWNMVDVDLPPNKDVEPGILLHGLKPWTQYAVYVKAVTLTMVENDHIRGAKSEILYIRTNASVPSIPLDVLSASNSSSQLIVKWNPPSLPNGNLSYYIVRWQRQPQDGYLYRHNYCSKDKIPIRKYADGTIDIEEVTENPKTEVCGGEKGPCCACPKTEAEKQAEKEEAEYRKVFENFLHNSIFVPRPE
Sequence of Insulin-like growth factor 1 receptor (Homo sapiens) (P08069 741-1367 limits assumed): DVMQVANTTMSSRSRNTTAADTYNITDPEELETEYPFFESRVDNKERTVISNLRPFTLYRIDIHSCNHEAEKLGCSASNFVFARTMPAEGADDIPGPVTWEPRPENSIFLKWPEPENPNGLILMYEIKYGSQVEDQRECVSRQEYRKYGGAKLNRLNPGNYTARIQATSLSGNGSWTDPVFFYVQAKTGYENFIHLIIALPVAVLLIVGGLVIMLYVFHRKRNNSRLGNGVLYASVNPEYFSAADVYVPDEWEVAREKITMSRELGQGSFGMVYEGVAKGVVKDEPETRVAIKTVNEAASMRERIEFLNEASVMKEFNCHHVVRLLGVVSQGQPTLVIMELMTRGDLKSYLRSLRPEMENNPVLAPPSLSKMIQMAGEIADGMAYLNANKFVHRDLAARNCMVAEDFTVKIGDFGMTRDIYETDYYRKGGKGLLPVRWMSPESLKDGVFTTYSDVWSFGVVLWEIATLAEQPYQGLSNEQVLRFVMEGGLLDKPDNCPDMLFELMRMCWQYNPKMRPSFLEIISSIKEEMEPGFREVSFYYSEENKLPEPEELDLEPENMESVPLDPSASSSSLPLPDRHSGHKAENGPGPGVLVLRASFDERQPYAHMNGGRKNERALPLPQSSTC
Sequence of Epidermal growth factor receptor (Homo sapiens), P00533 [L858R,T790M] (P00533 whole entry T790M/L858R, looked up): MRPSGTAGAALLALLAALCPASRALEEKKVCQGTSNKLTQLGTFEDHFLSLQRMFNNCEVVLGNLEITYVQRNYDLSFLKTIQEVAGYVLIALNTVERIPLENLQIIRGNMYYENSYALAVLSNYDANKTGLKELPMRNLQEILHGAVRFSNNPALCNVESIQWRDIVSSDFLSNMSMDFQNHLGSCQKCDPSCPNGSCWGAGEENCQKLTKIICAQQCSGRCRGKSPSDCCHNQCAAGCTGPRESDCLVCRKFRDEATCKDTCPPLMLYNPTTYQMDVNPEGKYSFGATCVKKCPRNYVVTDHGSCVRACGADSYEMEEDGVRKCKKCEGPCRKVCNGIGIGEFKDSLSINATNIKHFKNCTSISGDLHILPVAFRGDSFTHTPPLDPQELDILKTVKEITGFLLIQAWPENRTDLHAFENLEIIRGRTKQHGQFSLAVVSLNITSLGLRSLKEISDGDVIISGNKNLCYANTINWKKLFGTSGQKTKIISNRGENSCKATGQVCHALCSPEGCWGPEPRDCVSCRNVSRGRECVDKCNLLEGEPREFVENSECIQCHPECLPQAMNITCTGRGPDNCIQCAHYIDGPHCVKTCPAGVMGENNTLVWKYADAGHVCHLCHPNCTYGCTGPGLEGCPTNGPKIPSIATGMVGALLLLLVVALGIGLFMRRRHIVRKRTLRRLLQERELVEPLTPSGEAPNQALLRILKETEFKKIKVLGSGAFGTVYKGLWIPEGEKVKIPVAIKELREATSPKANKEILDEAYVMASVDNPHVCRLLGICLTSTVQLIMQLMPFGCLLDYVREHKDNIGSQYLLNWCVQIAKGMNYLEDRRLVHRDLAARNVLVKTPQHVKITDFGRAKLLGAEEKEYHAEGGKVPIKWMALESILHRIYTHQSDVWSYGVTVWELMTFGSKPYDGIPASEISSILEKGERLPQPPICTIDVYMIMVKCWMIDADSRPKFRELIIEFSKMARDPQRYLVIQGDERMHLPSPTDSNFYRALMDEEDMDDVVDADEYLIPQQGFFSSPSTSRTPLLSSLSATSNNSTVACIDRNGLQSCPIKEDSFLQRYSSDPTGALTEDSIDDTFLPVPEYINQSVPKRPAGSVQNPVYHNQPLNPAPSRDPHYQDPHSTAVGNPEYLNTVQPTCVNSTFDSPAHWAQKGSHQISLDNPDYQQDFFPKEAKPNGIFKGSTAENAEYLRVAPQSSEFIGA
Sequence of Tyrosine-protein kinase JAK2 (Homo sapiens) (O60674 whole entry): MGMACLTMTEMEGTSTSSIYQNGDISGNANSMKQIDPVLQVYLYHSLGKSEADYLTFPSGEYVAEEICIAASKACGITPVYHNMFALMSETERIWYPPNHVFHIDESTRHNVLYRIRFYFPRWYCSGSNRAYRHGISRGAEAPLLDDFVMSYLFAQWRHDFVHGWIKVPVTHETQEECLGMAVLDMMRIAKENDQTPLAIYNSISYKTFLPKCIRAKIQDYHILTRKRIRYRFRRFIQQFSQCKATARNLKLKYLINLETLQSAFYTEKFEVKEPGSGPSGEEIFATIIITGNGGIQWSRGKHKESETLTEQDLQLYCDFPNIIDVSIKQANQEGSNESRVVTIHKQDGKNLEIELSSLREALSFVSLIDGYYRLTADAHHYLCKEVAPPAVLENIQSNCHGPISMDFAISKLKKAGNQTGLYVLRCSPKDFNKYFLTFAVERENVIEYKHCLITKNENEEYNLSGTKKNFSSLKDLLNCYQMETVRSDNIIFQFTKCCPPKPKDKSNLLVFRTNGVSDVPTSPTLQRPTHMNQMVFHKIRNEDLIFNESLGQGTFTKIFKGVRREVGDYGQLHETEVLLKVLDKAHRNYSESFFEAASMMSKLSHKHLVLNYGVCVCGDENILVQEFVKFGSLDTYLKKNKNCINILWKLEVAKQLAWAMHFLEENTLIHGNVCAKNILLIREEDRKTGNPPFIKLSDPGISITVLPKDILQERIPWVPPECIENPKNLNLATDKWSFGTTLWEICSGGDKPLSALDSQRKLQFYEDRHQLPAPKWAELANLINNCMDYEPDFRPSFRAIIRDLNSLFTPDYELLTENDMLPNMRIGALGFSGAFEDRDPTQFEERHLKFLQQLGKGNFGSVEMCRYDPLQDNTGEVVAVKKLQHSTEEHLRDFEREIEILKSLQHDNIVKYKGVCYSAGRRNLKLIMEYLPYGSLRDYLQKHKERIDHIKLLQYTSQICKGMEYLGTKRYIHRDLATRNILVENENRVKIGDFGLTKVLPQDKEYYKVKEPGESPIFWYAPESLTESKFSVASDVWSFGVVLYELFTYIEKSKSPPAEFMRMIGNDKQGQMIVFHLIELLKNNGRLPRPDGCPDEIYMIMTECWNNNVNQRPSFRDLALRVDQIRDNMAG

With `C=CC(=O)Nc1cc(Nc2ncc(Br)c(Nc3ccc4ccn(C)c4c3)n2)c(OC)cc1N1CCN(C)CC1` the half-life [1] was 3.25 h, the IC50 [2] was 280 nM and the residual activity [3] was less than 10%. The inhibition [4] was “Active”, the residual activity [5] was greater than 35% and the Activity [6] was “Non-Toxic”. For the same molecule, the clearance [7] was 32.6 mL/min/kg, the IC50 (NCI-H1975) was 184 nM and the inhibition [8] was “inactive”. For the same molecule, the Activity [9] was “Non-Toxic”, the Activity [10] was “Non-Toxic” and the residual activity [11] was less than 1%. The AUC [12] was 515 ng·h/mL.
